ChEMBL document CHEMBL1125428, “Development of 2,3-dihydro-6-(3-phenoxypropyl)-2-(2-phenylethyl)-5-benzofuranol (L-670,630) as a potent and orally active inhibitor of 5-lipoxygenase” (J Med Chem, 1992)

Legend:
[1] = system: Rattus norvegicus; assay: Total radioactivity in tissues of male sd rats dosed orally with H-labeled compound at 21 mg/kg after 48 hr in lung; format: functional; details: route oral
Method in brief: (§1)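 Male Sprague-Dawley rats received ³H-labelled drug (phenoxy ring, 3.96 μCi/mg) in PEG-400 by gavage at 21 mg/kg. Animals were killed at 5, 15, 30 min and at 1, 2, 4, 24 and 48 h. Homogenates were pooled per group, and total radioactivity was measured as the mean of duplicate combustions, in μg equiv/g. Two or three rats were used per point, except one rat at 24 and 48 h.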

[2] = system: Rattus norvegicus; assay: Total radioactivity in tissues of male sd rats dosed intravenously with H-labeled compound at 21 mg/kg after 2 min in plasma; format: functional; details: route intravenous
[3] = target: Arachidonate 5-lipoxygenase (Homo sapiens); assay: Inhibitory activity of LTB4 production in human PMN
[4] = system: Rattus norvegicus; assay: Total radioactivity in tissues of male sd rats dosed intravenously with H-labeled compound at 21 mg/kg after 1 hr in lung; format: functional; details: route intravenous
Method in brief: (§2)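 Male Sprague-Dawley rats given ³H compound iv via femoral vein in PEG-400, 21 mg/kg, 3.96 μCi/mg. Killed at 2, 10, 30 min, 1, 2 and 4 h. Total radioactivity measured by combustion of composited tissue homogenates, in duplicate. Two or three rats per time point, one at 10 and 30 min.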

[5] = system: Rattus norvegicus; assay: Total radioactivity in tissues of male sd rats dosed orally with H-labeled compound at 21 mg/kg after 24 hr r in plasma; format: functional; details: route oral; method in brief: as §1
[6] = system: Rattus norvegicus; assay: Total radioactivity in tissues of male sd rats dosed orally with H-labeled compound at 21 mg/kg after 4 hr in lung; format: functional; details: route oral; method in brief: as §1
[7] = system: Rattus norvegicus; assay: Total radioactivity in tissues of male sd rats dosed orally with H-labeled compound at 21 mg/kg after 15 min in plasma; format: functional; details: route oral; method in brief: as §1
[8] = system: Rattus norvegicus; assay: Total radioactivity in tissues of male sd rats dosed intravenously with H-labeled compound at 21 mg/kg after 2 hr in kidney; format: functional; details: route intravenous; method in brief: as §2
[9] = system: Rattus norvegicus; assay: Total radioactivity in tissues of male sd rats dosed intravenously with H-labeled compound at 21 mg/kg after 2 min in liver; format: functional; details: route intravenous; method in brief: as §2
[10] = system: Rattus norvegicus; assay: Total radioactivity in tissues of male sd rats dosed intravenously with H-labeled compound at 21 mg/kg after 4 hr in kidney; format: functional; details: route intravenous; method in brief: as §2
[11] = species: Canis familiaris; assay: Effect on methemoglobin formation in canine venous blood containing heparin; format: functional, Canis lupus familiaris
[12] = system: Rattus norvegicus; assay: Total radioactivity in tissues of male sd rats dosed orally with H-labeled compound at 21 mg/kg after 30 min in liver; format: functional; details: route oral; method in brief: as §1
[13] = system: Rattus norvegicus; assay: Total radioactivity in tissues of male sd rats dosed orally with H-labeled compound at 21 mg/kg after 1 hr in kidney; format: functional; details: route oral; method in brief: as §1
[14] = system: Rattus norvegicus; assay: Total radioactivity in tissues of male sd rats dosed intravenously with H-labeled compound at 21 mg/kg after 1 hr in plasma; format: functional; details: route intravenous
[15] = system: Rattus norvegicus; assay: Total radioactivity in tissues of male sd rats dosed orally with H-labeled compound at 21 mg/kg after 48 hr in plasma; format: functional; details: route oral; method in brief: as §1
[16] = system: Rattus norvegicus; assay: Total radioactivity in tissues of male sd rats dosed intravenously with H-labeled compound at 21 mg/kg after 30 min in kidney; format: functional; details: route intravenous; method in brief: as §2
[17] = system: Rattus norvegicus; assay: Total radioactivity in tissues of male sd rats dosed orally with H-labeled compound at 21 mg/kg after 5 min in lung; format: functional; details: route oral; method in brief: as §1
[18] = system: Rattus norvegicus; assay: Total radioactivity in tissues of male sd rats dosed intravenously with H-labeled compound at 21 mg/kg after 1 hr in liver; format: functional; details: route intravenous; method in brief: as §2
[19] = system: Rattus norvegicus; assay: Total radioactivity in tissues of male sd rats dosed intravenously with H-labeled compound at 21 mg/kg after 2 min in lung; format: functional; details: route intravenous; method in brief: as §2
[20] = system: Rattus norvegicus; assay: Total radioactivity in tissues of male sd rats dosed intravenously with H-labeled compound at 21 mg/kg after 2 hr in lung; format: functional; details: route intravenous; method in brief: as §2
[21] = Peak concentration of drug in rat plasma after oral dosing at 20 mg/kg. Concentration of parent compound was measured before (free) and after (total) beta-glucuronidase treatment; total 0.5 uM; format: ADME, organism-based; parameters: dose 20 mg/kg, route oral; details: read-out: Plasma level
[22] = system: Rattus norvegicus; assay: Total radioactivity in tissues of male sd rats dosed intravenously with H-labeled compound at 21 mg/kg after 4 hr in lung; format: functional; details: route intravenous
Method in brief: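 ³H label in the phenoxy ring, dissolved in PEG-400, specific activity 3.96 μCi/mg, given iv via femoral vein at 21 mg/kg to male Sprague-Dawley rats. Animals were killed at 2, 10, 30 min, 1, 2 and 4 h. Tissues from each group were pooled and homogenized, and total radioactivity was measured by combustion, averaged over duplicate combustions. Results are expressed as μg equiv/g. Two or three rats were used per time point.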

[23] = system: Rattus norvegicus; assay: Total radioactivity in tissues of male sd rats dosed intravenously with H-labeled compound at 21 mg/kg after 1 hr in kidney; format: functional; details: route intravenous; method in brief: as §2
[24] = system: Rattus norvegicus; assay: Total radioactivity in tissues of male sd rats dosed orally with H-labeled compound at 21 mg/kg after 15 min in liver; format: functional; details: route oral; method in brief: as §1
[25] = species: Rattus norvegicus; assay: Effective dose against antigen induced dyspnea in hyperactive inbred rat at a dose of […]; format: functional
[26] = system: Rattus norvegicus; assay: Total radioactivity in tissues of male sd rats dosed orally with H-labeled compound at 21 mg/kg after 24 hr r in kidney; format: functional; details: route oral; method in brief: as §1
[27] = system: Rattus norvegicus; assay: Total radioactivity in tissues of male sd rats dosed orally with H-labeled compound at 21 mg/kg after 30 min in lung; format: functional; details: route oral; method in brief: as §1
[28] = system: Rattus norvegicus; assay: Total radioactivity in tissues of male sd rats dosed intravenously with H-labeled compound at 21 mg/kg after 30 min in plasma; format: functional; details: route intravenous
[29] = system: Rattus norvegicus; assay: Total radioactivity in tissues of male sd rats dosed orally with H-labeled compound at 21 mg/kg after 48 hr in kidney; format: functional; details: route oral; method in brief: as §1
[30] = system: Rattus norvegicus; assay: Total radioactivity in tissues of male sd rats dosed orally with H-labeled compound at 21 mg/kg after 4 hr in plasma; format: functional; details: route oral; method in brief: as §1
[31] = system: Rattus norvegicus; assay: Total radioactivity in tissues of male sd rats dosed intravenously with H-labeled compound at 21 mg/kg after 30 min in liver; format: functional; details: route intravenous; method in brief: as §2
[32] = system: Rattus norvegicus; assay: Total radioactivity in tissues of male sd rats dosed intravenously with H-labeled compound at 21 mg/kg after 2 hr in plasma; format: functional; details: route intravenous
[33] = system: Rattus norvegicus; assay: Total radioactivity in tissues of male sd rats dosed intravenously with H-labeled compound at 21 mg/kg after 10 min in lung; format: functional; details: route intravenous; method in brief: as §2
[34] = system: Rattus norvegicus; assay: Total radioactivity in tissues of male sd rats dosed intravenously with H-labeled compound at 21 mg/kg after 10 min in kidney; format: functional; details: route intravenous; method in brief: as §2
[35] = system: Rattus norvegicus; assay: Total radioactivity in tissues of male sd rats dosed orally with H-labeled compound at 21 mg/kg after 1 hr in lung; format: functional; details: route oral; method in brief: as §1
[36] = system: Rattus norvegicus; assay: Total radioactivity in tissues of male sd rats dosed intravenously with H-labeled compound at 21 mg/kg after 30 min in lung; format: functional; details: route intravenous; method in brief: as §2
[37] = system: Rattus norvegicus; assay: Total radioactivity in tissues of male sd rats dosed orally with H-labeled compound at 21 mg/kg after 15 min in lung; format: functional; details: route oral; method in brief: as §1
[38] = system: Rattus norvegicus; assay: Total radioactivity in tissues of male sd rats dosed orally with H-labeled compound at 21 mg/kg after 1 hr in liver; format: functional; details: route oral; method in brief: as §1

In the case of `Oc1cc2c(cc1CCCOc1ccccc1)OC(CCc1ccccc1)C2` (stereo not drawn), the Total radioactivity [1] is reported as 0.09 ug equiv g-1, the Total radioactivity [2] is reported as 10.34 ug equiv g-1 and the IC50 [3] is reported as 6 nM. It also gave a Total radioactivity [4] of 40.77 ug equiv g-1, a Total radioactivity [5] of 0.64 ug equiv g-1 and a Total radioactivity [6] of 1.74 ug equiv g-1. The Total radioactivity [7] was 1.08 ug equiv g-1, the Total radioactivity [8] was 1.24 ug equiv g-1 and the Total radioactivity [9] was 142.77 ug equiv g-1. It also gave a Total radioactivity [10] of 2.82 ug equiv g-1, a Formation [11] of 4% and a Total radioactivity [12] of 3.92 ug equiv g-1. It also gave a Total radioactivity [13] of 1.62 ug equiv g-1, a Total radioactivity [14] of 3.34 ug equiv g-1 and a Total radioactivity [15] of 0.82 ug equiv g-1. It also gave a Total radioactivity [16] of 22.75 ug equiv g-1, a Total radioactivity [17] of 473.13 ug equiv g-1 and a Total radioactivity [18] of 26.77 ug equiv g-1. For the same molecule, the Total radioactivity [19] was 100.78 ug equiv g-1, the Total radioactivity [20] was 1.6 ug equiv g-1 and the Cmax [21] was 300 nM. It also gave a Total radioactivity [22] of 5 ug equiv g-1, a Total radioactivity [23] of 11.78 ug equiv g-1 and a Total radioactivity [24] of 7.82 ug equiv g-1. It also gave an ED50 at […] [25] of 0.06 mg/kg, a Total radioactivity [26] of 0.15 ug equiv g-1 and a Total radioactivity [27] of 4.11 ug equiv g-1. For the same molecule, the Total radioactivity [28] was 5.81 ug equiv g-1, the Total radioactivity [29] was 0.03 ug equiv g-1 and the Total radioactivity [30] was 3.27 ug equiv g-1. The Total radioactivity [31] was 41.11 ug equiv g-1, the Total radioactivity [32] was 0.88 ug equiv g-1 and the Total radioactivity [33] was 75.08 ug equiv g-1. For the same molecule, the Total radioactivity [34] was 54.13 ug equiv g-1, the Total radioactivity [35] was 3.58 ug equiv g-1 and the Total radioactivity [36] was 56.91 ug equiv g-1. The Total radioactivity [37] was 190.97 ug equiv g-1 and the Total radioactivity [38] was 10.93 ug equiv g-1.
